Reference: ChEMBL document CHEMBL1142128, “Hygromycin B inhibition of protein synthesis and ribosome biogenesis in Escherichia coli” (Antimicrob Agents Chemother, 2007)
In brackets after ≈: the same amount, converted by molar mass.

How the values were obtained:
Escherichia coli [1] = test: Decrease in 23S RNA accumulation in Escherichia coli at 100 ug/ml; assay type: functional; set-up: scale not given: the % may be the effect or the level left
Method in brief: (§1)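 E. coli grown in TSB across a range of hygromycin B concentrations, plus an untreated control. Total RNA was extracted from 1 ml of cells. Samples (5 µl at 200 ng/µl) were run on an Agilent Bioanalyzer RNA 6000 chip under total-RNA conditions, and RNA species were read from fluorescence electropherograms.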

Escherichia coli [2] = test: Effect on 16S rRNA accumulation in Escherichia coli at 50 ug/ml; assay type: functional; method in brief: as §1
Escherichia coli [3] = test: Inhibition of viable cells in Escherichia coli at 20 ug/ml; assay type: functional
Method in brief: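 E. coli grown at 37°C in TSB with or without drug. Viable cells were counted as colonies after serial dilution. Results are given as percent decrease versus untreated control; means of two determinations.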

Escherichia coli [4] = test: Reduction of growth rate in Escherichia coli at 25 ug/ml; assay type: functional; set-up: scale not given: the % may be the effect or the level left
Escherichia coli [5] = test: Increase in 16S precursor accumulation in Escherichia coli at 25 ug/ml; assay type: functional; method in brief: as §1
Escherichia coli [6] = test: Antimicrobial activity against Escherichia coli; assay type: functional
Method in brief: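 Broth dilution MIC; E. coli grown at 37°C in tryptic soy broth (TSB) with and without hygromycin B.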

Escherichia coli [7] = test: Effect on 16S rRNA accumulation in Escherichia coli at 100 ug/ml; assay type: functional; method in brief: as §1
Escherichia coli [8] = test: Effect on 16S rRNA accumulation in Escherichia coli at 75 ug/ml; assay type: functional; method in brief: as §1
Escherichia coli [9] = test: Effect on small RNA accumulation in Escherichia coli at 25 ug/ml; assay type: functional; method in brief: as §1
Escherichia coli [10] = test: Effect on small RNA accumulation in Escherichia coli at 75 ug/ml; assay type: functional; method in brief: as §1
Escherichia coli [11] = test: Decrease in 23S RNA accumulation in Escherichia coli at 75 ug/ml; assay type: functional; set-up: scale not given: the % may be the effect or the level left; method in brief: as §1
Escherichia coli [12] = test: Effect on 16S rRNA accumulation in Escherichia coli at 25 ug/ml; assay type: functional; method in brief: as §1
[13] = Inhibition of 30S ribosomal-subunit assembly in Escherichia coli
Method in brief: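 E. coli in TSB at 37°C were labelled with [3H]uridine (1 µCi/ml, 1 µg/ml) for two doublings, with or without drug. Label was chased with uridine at 50 µg/ml final for 15 min. The 30S share of total gradient cpm was compared with control; IC50 derived; means of two.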

Escherichia coli [14] = test: Decrease in 23S RNA accumulation in Escherichia coli at 50 ug/ml; assay type: functional; set-up: scale not given: the % may be the effect or the level left; method in brief: as §1
Escherichia coli [15] = test: Inhibition of protein synthesis in Escherichia coli measured as incorporation of [35S]methionine; assay type: functional, organism-based
Method in brief: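 E. coli in TSB at 37°C, with or without drug, received [35S]methionine (1 µCi/ml). Samples (0.4 ml) were taken every 5 min for 15 min, precipitated with 20% TCA, collected on glass-fibre filters, washed with 10% TCA, and scintillation-counted. IC50 derived from the concentration series; means of two.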

Escherichia coli [16] = test: Decrease in 23S RNA accumulation in Escherichia coli at 25 ug/ml; assay type: functional; set-up: scale not given: the % may be the effect or the level left; method in brief: as §1
Escherichia coli [17] = test: Increase in 16S precursor accumulation in Escherichia coli at 50 ug/ml; assay type: functional; method in brief: as §1
Escherichia coli [18] = test: Effect on small RNA accumulation in Escherichia coli at 50 ug/ml; assay type: functional; method in brief: as §1
Escherichia coli [19] = test: Effect on small RNA accumulation in Escherichia coli at 100 ug/ml; assay type: functional; method in brief: as §1
Escherichia coli [20] = test: Increase in 16S precursor accumulation in Escherichia coli at 75 ug/ml; assay type: functional; method in brief: as §1
Escherichia coli [21] = test: Increase in 16S precursor accumulation in Escherichia coli at 100 ug/ml; assay type: functional; method in brief: as §1

`CN[C@H]1C[C@@H](N)[C@H](O)[C@@H](O[C@@H]2O[C@H](CO)[C@H](O)[C@H]3O[C@@]4(O[C@H]23)O[C@H]([C@H](N)CO)[C@H](O)[C@H](O)[C@H]4O)[C@@H]1O` showed an Activity (Escherichia coli [1]) of 10%, an Activity (Escherichia coli [2]) of 10.4% and an inhibition at 20 µg/mL (Escherichia coli [3]) of 50%. For the same molecule, the Activity (Escherichia coli [4]) was 50%, the Activity (Escherichia coli [5]) was 0.5% and the MIC (Escherichia coli [6]) was 150 mg/L (≈ 284 µM). The Activity (Escherichia coli [7]) was 4.8%, the Activity (Escherichia coli [8]) was 7.3% and the Activity (Escherichia coli [9]) was 59%. The Activity (Escherichia coli [10]) was 64.5%, the Activity (Escherichia coli [11]) was 12.7% and the Activity (Escherichia coli [12]) was 10.4%. It also gave an IC50 [13] of 65 mg/L (≈ 123 µM), an Activity (Escherichia coli [14]) of 12.5% and an IC50 (Escherichia coli [15]) of 16 mg/L (≈ 30.3 µM). The Activity (Escherichia coli [16]) was 13.5%, the Activity (Escherichia coli [17]) was 0.75% and the Activity (Escherichia coli [18]) was 62.8%. It also gave an Activity (Escherichia coli [19]) of 68.8%, an Activity (Escherichia coli [20]) of 1.1% and an Activity (Escherichia coli [21]) of 1.2%.
